According to ChEMBL document CHEMBL4325909, “Synthesis and evaluation of chalcone analogues containing a 4-oxoquinazolin-2-yl group as potential anti-tumor agents” (Eur J Med Chem, 2019):
pIC50: −log10 of the molar value. Calls of active or inactive are those of the source. No cut-off for these calls is given here.

Key:
HeLa = experiment: Cytotoxicity against human HeLa cells assessed as reduction in cell viability after 72 hrs by MTS assay; type: functional, cell-based
In short: (§1)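 MTS (CellTiter 96 AQueous One) proliferation read after 72 h of exposure across a concentration range. IC50 is the concentration giving 50% proliferation inhibition. Triplicate determinations in three independent experiments, mean ± SD.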

HCT-116 [1] = experiment: Induction of apoptosis in human HCT116 cells accumulation of cleaved caspase-3 level at 2 times IC50 after 12 hrs by Western blot analysis; type: functional, cell-based
In short: (§2)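 Whole lysates in SDS/β-mercaptoethanol sample buffer run on 4–18% gradient SDS-PAGE and transferred to PVDF. Blocked in 5% milk/PBST, primary antibodies overnight at 4 °C, HRP secondaries 1 h. β-actin served as loading reference.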

HCT-116 [2] = experiment: Induction of apoptosis in human HCT116 cells accumulation of cleaved caspase-9 level at 2 times IC50 after 12 hrs by Western blot analysis; type: functional, cell-based; in short: as §2
MCF7 [3] = experiment: Cytotoxicity against human MCF7 cells assessed as reduction in cell viability after 72 hrs by MTS assay; type: functional, cell-based; conditions: MCF7, 72 h
In short: (§3)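 Cells kept in DMEM with 10% FBS at 37 °C, 5% CO2. Proliferation read by MTS (CellTiter 96 AQueous One) 72 h after exposure across a concentration range. IC50 is the concentration giving 50% proliferation inhibition. Triplicate wells, three independent experiments, mean ± SD.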

HCT-116 [4] = experiment: Induction of apoptosis in human HCT116 cells assessed as late apoptotic cells at 1 times IC50 after 24 hrs by annexin V-FITC/propidium iodide staining-based flow cytometry method (reference value: 5.4%); type: functional
MCF-10A [5] = experiment: Induction of apoptosis in human MCF10A cells after 24 hrs by annexin V-FITC/propidium iodide staining-based flow cytometry method; type: cell-based
MCF-10A [6] = experiment: Induction of apoptosis in human MCF10A cells assessed as necrotic cells at 2 times IC50 after 24 hrs by annexin V-FITC/propidium iodide staining-based flow cytometry method (reference value: 0.57%); type: cell-based
HCT-116 [7] = experiment: Induction of apoptosis in human HCT116 cells accumulation of cleaved caspase-9 level at 2 times IC50 after 8 hrs by Western blot analysis; type: functional, cell-based; in short: as §2
HCT-116 [8] = experiment: Induction of apoptosis in human HCT116 cells assessed as early apoptotic cells at 2 times IC50 after 24 hrs by annexin V-FITC/propidium iodide staining-based flow cytometry method (reference value: 3.8%); type: functional
HCT-116 [9] = experiment: Induction of apoptosis in human HCT116 cells accumulation of cleaved PARP1 level at 2 times IC50 after 12 hrs by Western blot analysis; type: functional, cell-based; in short: as §2
MCF-10A [10] = experiment: Induction of apoptosis in human MCF10A cells assessed as late apoptotic cells at 1 times IC50 after 24 hrs by annexin V-FITC/propidium iodide staining-based flow cytometry method (reference value: 3.81%); type: cell-based
MCF-10A [11] = experiment: Induction of apoptosis in human MCF10A cells assessed as necrotic cells at 1 times IC50 after 24 hrs by annexin V-FITC/propidium iodide staining-based flow cytometry method (reference value: 0.57%); type: cell-based
HCT-116 [12] = experiment: Cell cycle arrest in human HCT116 cells assessed as increase in accumulation of cells at sub-G1 phase after 24 hrs by propidium iodide staining-based flow cytometry method; type: functional
HT-29 = experiment: Cytotoxicity against human HT-29 cells assessed as reduction in cell viability after 72 hrs by MTS assay; type: functional, cell-based; conditions: HT-29, 72 h; in short: as §1
MCF-10A [13] = experiment: Induction of apoptosis in human MCF10A cells assessed as late apoptotic cells at 2 times IC50 after 24 hrs by annexin V-FITC/propidium iodide staining-based flow cytometry method (reference value: 3.81%); type: cell-based
HCT-116 [14] = experiment: Induction of apoptosis in human HCT116 cells accumulation of cleaved caspase-7 level at 2 times IC50 after 12 hrs by Western blot analysis; type: functional, cell-based; in short: as §2
MCF-10A [15] = experiment: Induction of apoptosis in human MCF10A cells assessed as early apoptotic cells at 2 times IC50 after 24 hrs by annexin V-FITC/propidium iodide staining-based flow cytometry method (reference value: 0.20%); type: cell-based
HCT-116 [16] = experiment: Induction of apoptosis in human HCT116 cells assessed as necrotic cells at 1 times IC50 after 24 hrs by annexin V-FITC/propidium iodide staining-based flow cytometry method (reference value: 4.8%); type: functional
HCT-116 [17] = experiment: Induction of apoptosis in human HCT116 cells assessed as viable cells at 1 times IC50 after 24 hrs by annexin V-FITC/propidium iodide staining-based flow cytometry method (reference value: 86.0%); type: functional
HCT-116 [18] = experiment: Induction of apoptosis in human HCT116 cells assessed as necrotic cells at 2 times IC50 after 24 hrs by annexin V-FITC/propidium iodide staining-based flow cytometry method (reference value: 4.8%); type: functional
MCF-10A [19] = experiment: Induction of apoptosis in human MCF10A cells assessed as early apoptotic cells at 1 times IC50 after 24 hrs by annexin V-FITC/propidium iodide staining-based flow cytometry method (reference value: 0.20%); type: cell-based
HCT-116 [20] = experiment: Induction of reactive oxygen species generation in human HCT116 cells assessed as increase in mitochondrial superoxide generation at 1 to 2 times IC50 after 24 hrs by MitoSOX red dye-based fluorescence microscopic analysis; type: functional, cell-based
MDA-MB-231 = experiment: Cytotoxicity against human MDA-MB-231 cells assessed as reduction in cell viability after 72 hrs by MTS assay; type: functional, cell-based; conditions: MDA-MB-231, 72 h; in short: as §1
A549 = experiment: Cytotoxicity against human A549 cells assessed as reduction in cell viability after 72 hrs by MTS assay; type: functional, cell-based; conditions: A549, 72 h; in short: as §1
[21] = Induction of apoptosis in human MCF10A cells assessed as viable cells at 2 times IC50 after 24 hrs by annexin V-FITC/propidium iodide staining-based flow cytometry method (reference value: 95.4%); type: cell-based, MCF-10A; conditions: read-out: Activity
HCT-116 [22] = experiment: Cytotoxicity against human HCT116 cells assessed as reduction in cell viability after 72 hrs by MTS assay; type: functional, cell-based; conditions: HCT-116, 72 h; in short: as §3
HCT-116 [23] = experiment: Induction of apoptosis in human HCT116 cells after 24 hrs by acridine orange/ethidium bromide staining-based fluorescence microscopic analysis; type: functional, cell-based
HCT-116 [24] = experiment: Induction of apoptosis in human HCT116 cells assessed as viable cells at 2 times IC50 after 24 hrs by annexin V-FITC/propidium iodide staining-based flow cytometry method (reference value: 86.0%); type: functional
[25] = Induction of apoptosis in human MCF10A cells assessed as viable cells at 1 times IC50 after 24 hrs by annexin V-FITC/propidium iodide staining-based flow cytometry method (reference value: 95.4%); type: cell-based, MCF-10A; conditions: read-out: Activity
HCT-116 [26] = experiment: Induction of apoptosis in human HCT116 cells assessed as late apoptotic cells at 2 times IC50 after 24 hrs by annexin V-FITC/propidium iodide staining-based flow cytometry method (reference value: 5.4%); type: functional
MCF7 [27] = experiment: Cytotoxicity against human MCF7 cells assessed as reduction in cell viability at 20 uM after 72 hrs by MTS assay relative to control; type: functional
In short: (§4)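 Cells grown in DMEM with 10% FBS at 37 °C, 5% CO2, exposed to 20 μM for 72 h. Proliferation read by MTS and inhibition expressed relative to vehicle. ≥50% inhibition counted as active. Triplicate wells, three independent experiments.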

HCT-116 [28] = experiment: Induction of apoptosis in human HCT116 cells assessed as early apoptotic cells at 1 times IC50 after 24 hrs by annexin V-FITC/propidium iodide staining-based flow cytometry method (reference value: 3.8%); type: functional
MCF-10A [29] = experiment: Cytotoxicity against human MCF10A cells assessed as reduction in cell viability after 72 hrs by MTS assay; type: cell-based; in short: as §1
[30] = Selectivity index, ratio of IC50 for human MCF10A cells to IC50 for human MCF7 cells; type: toxicity; conditions: MCF10A cells versus MCF7 cells, read-out: Ratio IC50
HCT-116 [31] = experiment: Induction of apoptosis in human HCT116 cells after 24 hrs by annexin V-FITC/propidium iodide staining-based flow cytometry method; type: functional, cell-based
HCT-116 [32] = experiment: Cytotoxicity against human HCT116 cells assessed as reduction in cell viability at 20 uM after 72 hrs by MTS assay relative to control; type: functional; in short: as §4
HCT-116 [33] = experiment: Induction of mitochondrial membrane depolarization in human HCT116 cells at 2 times IC50 after 24 hrs by JC-1 staining based fluorescence microscopic analysis; type: functional, cell-based
In short: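 HCT-116 cells exposed at 2× IC50 for 24 h, washed, then stained with JC-1 in fresh medium for 20 min at 37 °C and rinsed. Red aggregates and green monomers imaged by fluorescence microscopy at 40×.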

SMILES: COc1ccc(OC)c(C(=O)/C=C/c2nc3ccccc3c(=O)[nH]2)c1
- pIC50 (HeLa): 5.08
- Activity (HCT-116 [1]): Active
- Activity (HCT-116 [2]): Active
- pIC50 (MCF7 [3]): 5.39
- Activity (HCT-116 [4]): 10.8%
- Activity (MCF-10A [5]): Dose-dependent effect
- Activity (MCF-10A [6]): 0.87%
- Activity (HCT-116 [7]): Active
- Activity (HCT-116 [8]): 6.9%
- Activity (HCT-116 [9]): Active
- Activity (MCF-10A [10]): 4.67%
- Activity (MCF-10A [11]): 0.62%
- Activity (HCT-116 [12]): Dose-dependent effect
- pIC50 (HT-29): 5.21
- Activity (MCF-10A [13]): 5.38%
- Activity (HCT-116 [14]): Active
- Activity (MCF-10A [15]): 1.19%
- Activity (HCT-116 [16]): 8.9%
- Activity (HCT-116 [17]): 78.2%
- Activity (HCT-116 [18]): 9.7%
- Activity (MCF-10A [19]): 0.3%
- Activity (HCT-116 [20]): Active
- pIC50 (MDA-MB-231): 4.97
- pIC50 (A549): 4.90
- viability at 24 h, 2 times IC50 [21]: 92.6%
- pIC50 (HCT-116 [22]): 5.45
- Activity (HCT-116 [23]): Dose-dependent effect
- Activity (HCT-116 [24]): 54.3%
- viability at 24 h, 1 times IC50 [25]: 94.4%
- Activity (HCT-116 [26]): 29.1%
- Activity (MCF7 [27]): >=50%
- Activity (HCT-116 [28]): 2.1%
- pIC50 (MCF-10A [29]): 5.01
- selectivity ratio [30]: > 2
- Activity (HCT-116 [31]): Dose-dependent effect
- Activity (HCT-116 [32]): >=50%
- Activity (HCT-116 [33]): Active
